# Results from PubChem BioAssay AID624174 (Southern Research Specialized Biocontainment Screening …, 2012).
# The source made the active and inactive calls.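 How the source made its calls: active means inhibition of 30% or more at any tested concentration; inactive means the rest.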
# Biological target: Aspartyl aminopeptidase (Homo sapiens) (UniProt Q9ULA0)
# Assay: hM18AAP inhibitors, dose response, selectivity assay for PFM18AAP inhibitor project, biochemical, QFRET, H-Glu-NHMec substrate, set 3 (AID 624174)
# Conditions: purified recombinant hM18AAP, H-Glu-NHMec fluorescence; for inhibition: at 100 µM (top of the series)
# Procedure, shortened: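 Test system: Purified recombinant human M18 aspartyl aminopeptidase (hM18AAP) | Quantity: hM18AAP enzyme at 5 µg/mL final | Medium: Tris pH 7.5, CoCl2, DMSO | Reagent: Fluorogenic substrate H-Glu-NHMec at 0.1 mM final | Timing: 90 min reaction, room temperature | Measured by: NHMec fluorescence at 370/460 nm | Read-out: % inhibition and IC50 from logistic fit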
Compound,IC50 [µM],inhibition
Cc1cccc2c(NCCc3ccc(O)c(O)c3)ccnc12,12.7,–
Oc1ccc(CCNc2ccnc3c(F)cccc23)cc1O,8.36,–
Oc1ccc(C2CCCN(c3ccnc4ccccc34)C2)cc1O (centres undefined),5.59,–
COc1cc(Br)c(CCNc2c3ccccc3nc3ccccc23)cc1OC,–,inactive
COc1ccc(CCN(C)c2c3ccccc3nc3ccccc23)cc1OC,–,inactive
Clc1c2c(nc3ccccc13)CCCC2,–,inactive
Cc1cc(N(C)CCc2ccc(O)c(O)c2)c2ccccc2n1,9.75,–
Oc1cccc(CCNc2ccnc3ccccc23)c1O,11.6,–
Oc1ccc(CCCNc2c3c(nc4ccccc24)CCCC3)cc1O,9.5,–
CN(CCCc1ccc(O)c(O)c1)c1ccnc2ccccc12,9.65,–
COc1ccc(C2CCN(c3ccnc4ccccc34)CC2)cc1OC,–,inactive
COc1ccc(CCCN(C)c2c3ccccc3nc3ccccc23)cc1OC,–,inactive
CN(CCCc1ccc(O)c(O)c1)c1c2ccccc2nc2ccccc12,–,inactive
CN(CCc1ccc(O)c(O)c1)c1ccnc2cc(Cl)ccc12,7.67,–
CCN(CCc1ccc(OC)c(OC)c1)c1c2ccccc2nc2ccccc12,–,inactive
Oc1ccc(CCNc2ccnc3cc(Cl)ccc23)cc1O,13.6,–
COc1ccc(CCNc2ccnc3c(F)cccc23)cc1OC,–,inactive
COc1ccc(CCNc2cc(C)nc3ccccc23)cc1OC,–,inactive
COc1ccc(CCN(C)c2ccnc3c(F)cccc23)cc1OC,–,inactive
COc1ccc(CCN(C)c2cc(C)nc3ccccc23)cc1OC,–,inactive
CCOc1ccc2nccc(N(C)CCc3ccc(OC)c(OC)c3)c2c1,–,inactive
CC(C)(CNc1ccnc2ccccc12)c1ccc(O)c(O)c1,35,–

Compound,IC50 [µM],inhibition
CN(CCc1ccc(O)c(O)c1)c1ccnc2c(F)cccc12,7.92,–
COc1ccc(CCNc2ccnc3cc(Cl)ccc23)cc1OC,–,inactive
Oc1ccc(C2CCN(c3ccnc4ccccc34)CC2)cc1O,4.68,–
COc1ccc(CCN(C)c2ccnc3cc(Cl)ccc23)cc1OC,–,inactive
Cc1cccc2c(N(C)CCc3ccc(O)c(O)c3)ccnc12,10.5,–
CC(Cc1ccc(O)c(O)c1)Nc1ccnc2ccccc12 (centres undefined),14.4,–
COc1ccc(CCNC(=O)c2cc(C)ccc2N)cc1OC,–,inactive
COc1ccc(CCN(C)c2ccnc3c(C)cccc23)cc1OC,–,inactive
COc1cc(Br)c(CCNc2c3c(nc4ccccc24)CCCC3)cc1OC,–,inactive
COc1ccc(CCNc2ccnc3c(C)cccc23)cc1OC,–,inactive
CN(CCc1ccc(O)c(O)c1)c1ncnc2ccccc12,6.74,–
COc1ccc(CCN(C)c2ncnc3ccccc23)cc1OC,–,inactive
COc1ccc(CCNc2c3c(nc4ccc(C)cc24)CCCC3)cc1OC,–,inactive
COc1ccc(CCNc2ncnc3ccccc23)cc1OC,–,inactive
CCOc1ccc2nccc(NCCc3ccc(OC)c(OC)c3)c2c1,–,inactive
Oc1ccc(C2CCN(c3ccnc4ccccc34)C2)cc1O (centres undefined),5.59,–
COc1ccc(CCCNc2c3c(nc4ccccc24)CCCC3)cc1OC,–,inactive
CN(CCc1ccc(O)c(O)c1)c1c2ccccc2nc2ccccc12,–,inactive
CCN(CCc1ccc(O)c(O)c1)c1c2ccccc2nc2ccccc12,–,inactive
COc1ccc(C2CCN(c3ccnc4ccccc34)C2)cc1OC (centres undefined),–,inactive
COc1cc(Br)c(CCNc2ccnc3ccccc23)cc1OC,–,inactive
Nc1c2ccccc2nc2ccccc12,–,inactive
